Source: ChEMBL document CHEMBL6092172, “Exploration and characterization of the antimalarial activity of cyclopropyl carboxamides that target the mitochondrial protein, cytochrome b” (Eur J Med Chem, 2024)
Active and inactive are the calls of the source. The calls are words filed in the database; no cut-off is given here.

Assays:
Plasmodium falciparum [1] = experiment: Antimalarial activity against asexual blood stage Plasmodium falciparum Dd2 harbouring Cyt b with I22L mutant incubated for 72 hrs by flow cytometry analysis; type: functional, organism-based; conditions: Dd2, 72 h
Procedure, shortened: (§1)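 Asexual parasites were exposed to compound for 72 h and growth was read as SYBR green signal by flow cytometry (FACS).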

Plasmodium falciparum [2] = experiment: Antimalarial activity against asexual Plasmodium falciparum SB1-A6 incubated for 72 hrs by SYBR green staining based flow cytometry analysis; type: functional, organism-based; conditions: SB1-A6, 72 h; procedure, shortened: as §1
Plasmodium falciparum [3] = experiment: Antimalarial activity against asexual Plasmodium falciparum Dd2 harbouring ScDHODH incubated for 72 hrs by SYBR green staining based flow cytometry analysis; type: functional, organism-based; conditions: Dd2, 72 h; procedure, shortened: as §1
Plasmodium falciparum [4] = experiment: Effect on oxygen consumption rate in Plasmodium falciparum infected with human RBC at 5 uM by Seahorse XFe24 analyzer; type: functional, organism-based
Procedure, shortened: (§2)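 Malate-dependent OCR of P. falciparum measured first as 5 basal timepoints. Compound (5 μM) then injected and OCR followed for 8 timepoints. TMPD (cytochrome c donor) then added for 5 timepoints, followed by NaN3 (complex IV inhibitor) for 5 timepoints. Means and SDs of 3 technical replicates.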

Plasmodium falciparum [5] = experiment: Effect on oxygen consumption rate in Plasmodium falciparum infected with human RBC at 5 uM in presence of TMPD by Seahorse XFe24 analyzer; type: functional, organism-based; procedure, shortened: as §2
Plasmodium falciparum [6] = experiment: Antimalarial activity against asexual Plasmodium falciparum 3D7 incubated for 72 hrs by LDH assay; type: functional, organism-based; conditions: 3D7, 72 h
Procedure, shortened: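 P. falciparum 3D7 asexual parasites exposed 72 h at 37 °C (5 % CO2, 5 % O2) to a 10-point 1-in-3 dilution series […], 0.1 % DMSO; 0.1 % DMSO and 100 nM chloroquine as controls. Plates frozen at −80 °C and thawed, then LDH read (lactate/APAD/NBT/diaphorase, Tris pH 7.5) at 650 nm after 30 min.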

HepG2 = experiment: Cytotoxicity against human HepG2 cells assessed as reduction in cell viability measured after 48 hrs by cell-titer glo assay; type: functional
Procedure, shortened: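 HepG2 cells grown in DMEM with 10 % FCS; 1000 cells per well seeded onto a 1:2 dilution series from 50 μM (0.5 % DMSO). Incubated 48 h at 37 °C, 5 % CO2. Viability read by CellTiter-Glo and normalised to DMSO and 10 μM bortezomib controls. Value from four-parameter fit; average of ≥2 independent experiments.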

Plasmodium falciparum [7] = experiment: Antimalarial activity against asexual compound resistant Plasmodium falciparum harbouring cyt b […] mutant at Qo site measured after 72 hrs by LDH assay; type: functional, organism-based
Procedure, shortened: (§3)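 They were tested in a 72 h LDH assay: 10-point 3-fold dilutions […] in 0.1 % DMSO, with 100 nM chloroquine as the kill control. Incubation was 37 °C under 5 % CO2/5 % O2, then freeze–thaw, APAD/NBT/diaphorase mix, A650 after 30 min, and a four-parameter fit.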

Plasmodium falciparum [8] = experiment: Antimalarial activity against asexual compound resistant Plasmodium falciparum harbouring cyt b F264L mutant at Qo site measured after 72 hrs by LDH assay; type: functional, organism-based; procedure, shortened: as §3
Plasmodium falciparum [9] = experiment: Antimalarial activity against asexual 4-(((N-cyclopropyl-2,4,6-trimethylphenyl)sulfonamido)methyl)-N-methylbenzamide-resistant Plasmodium falciparum harbouring cyt b […] mutant at Qo site measured after 72 hrs by LDH assay; type: functional, organism-based; procedure, shortened: as §3
Plasmodium falciparum [10] = experiment: Antimalarial activity against asexual blood stage Plasmodium falciparum Dd2 incubated for 72 hrs by flow cytometry analysis; type: functional, organism-based; conditions: Dd2, 72 h; procedure, shortened: as §1
Plasmodium falciparum [11] = experiment: Antimalarial activity against asexual N-cyclopropyl-4-((cyclopropyl(2,4-dichlorobenzyl)amino)methyl)benzamide-resistant Plasmodium falciparum harbouring DHODH genome with 5 fold CNV measured after 72 hrs by LDH assay; type: functional, organism-based; procedure, shortened: as §3
Plasmodium falciparum [12] = experiment: Antimalarial activity in asexual blood-stage Plasmodium falciparum Dd2-B2 infected in human O+ RBC assessed as minimum inoculum of resistance at 3 times IC90 measured for 60 days by SYBR green/Mito tracker deep red based flow cytometry analysis; type: functional, organism-based; conditions: time 60.0 day
Procedure, shortened: (§4)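 Cultures were grown in human O+ RBCs at 3 % hematocrit in AlbuMAX-supplemented RPMI-1640 at 37 °C under 5 % O2/5 % CO2/90 % N2. […] Wells were checked three times weekly by flow cytometry and smear; a well was positive at 0.3 % parasitemia with parasites seen on smear.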

Plasmodium falciparum [13] = experiment: Effect on oxygen consumption rate in Plasmodium falciparum infected with human RBC at 5 uM in presence of NaN3 by Seahorse XFe24 analyzer; type: functional, organism-based; procedure, shortened: as §2
Plasmodium falciparum [14] = experiment: Antimalarial activity against asexual synchronized ring stage Plasmodium falciparum 3D7 infected with human RBC assessed as parasite growth inhibition measured after 48 hrs by giemsa staining based microscopy analysis; type: functional, organism-based; conditions: 3D7, Erythrocyte
Procedure, shortened: (§5)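 Giemsa-stained blood smears scored by microscopy for stage progression.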

Plasmodium falciparum [15] = experiment: Antimalarial activity against asexual synchronized ring stage Plasmodium falciparum 3D7 infected with human RBC assessed as parasite arrest measured after 24 hrs by giemsa staining based microscopy analysis; type: functional, organism-based; procedure, shortened: as §5
Plasmodium falciparum [16] = experiment: Antimalarial activity against asexual synchronized ring stage Plasmodium falciparum 3D7 infected with human RBC assessed as parasite arrest measured after 12 to 48 hrs by SYBR green staining based flow cytometry analysis; type: functional, organism-based; conditions: time 12-48 hrs
Procedure, shortened: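 Parasitemia measured by flow cytometry of SYBR Green-stained infected RBCs; mean of three technical replicates.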

Plasmodium falciparum [17] = experiment: Antimalarial activity against asexual synchronized ring stage Plasmodium falciparum 3D7 infected with human RBC assessed as parasite arrest at 10 times EC50 treated every 24 hrs for 120 hrs followed by compound washout and subsequent addition of RBCs measured after 28 days by parasite reduction ratio assay; type: functional, organism-based
Procedure, shortened: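 Parasite reduction ratio assay on 3D7. […] Compound then washed out and uninfected RBCs and medium added. Regrowth measured by LDH assay after 28 days; means and SDs of 3 replicate experiments.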

Plasmodium berghei [18] = experiment: Antiplasmodial activity against exo-erythrocytic stage Plasmodium berghei sporozoites expressing GFP-Luc fused genes infected in human HepG2-A16-CD81 cells expressing EGFP assessed as reduction in parasite growth measured after 48 hrs by bioluminescence analysis; type: functional, organism-based; conditions: HepG2-A16-CD81, 48 h
Procedure, shortened: (§6)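 HepG2 cells pre-treated with a 10-point dilution series of compound, then infected with luciferase-expressing P. berghei sporozoites. After 48 h, exoerythrocytic form viability read by bioluminescence.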

Plasmodium berghei [19] = experiment: Antiplasmodial activity against liver stage Plasmodium berghei sporozoites infected in human HepG2 assessed as reduction in parasite growth measured after 48 hrs by bioluminescence analysis; type: functional, organism-based; conditions: HepG2, 48 h; procedure, shortened: as §6
Plasmodium falciparum [20] = experiment: Antimalarial activity against asexual blood stage Plasmodium falciparum Dd2-B2 assessed as parasite recrudescence by measuring minimum inoculum of resistance measured for 60 days by flow cytometry; type: functional; conditions: time 60 day; procedure, shortened: as §4
Plasmodium falciparum [21] = experiment: Antimalarial activity against asexual Plasmodium falciparum 3D7 harbouring cytb with V259L mutant at Qo site incubated for 72 hrs by SYBR green staining based flow cytometry analysis; conditions: 3D7, 72 h
Plasmodium falciparum [22] = experiment: Antiplasmodial activity against Plasmodium falciparum NF54 stage V gametocytes assessed as reduction in xanthurenic acid induced male gametocyte development measured after 48 hrs by fluorescence microscopic analysis; conditions: NF54, 48 h
Plasmodium falciparum [23] = experiment: Antiplasmodial activity against Plasmodium falciparum NF54 stage V gametocytes assessed as reduction in xanthurenic acid induced female gametocyte development measured after 48 hrs by fluorescence microscopic analysis; conditions: NF54, 48 h
Plasmodium falciparum [24] = experiment: Antimalarial activity against asexual N-cyclopropyl-4-((cyclopropyl(2,4-dichlorobenzyl)amino)methyl)benzamide-resistant Plasmodium falciparum harbouring DHODH genome with 2 fold CNV measured after 72 hrs by LDH assay; type: functional, organism-based; procedure, shortened: as §3

Cc1cc(Nc2ccc(S(F)(F)(F)(F)F)cc2)n2nc(C(C)(F)F)nc2n1 [DSM-265]
EC50 (Plasmodium falciparum [1]): 0.008 µM
EC50 (Plasmodium falciparum [2]): > 10 µM
EC50 (Plasmodium falciparum [3]): > 10 µM
Activity (Plasmodium falciparum [4]): inactive
Activity (Plasmodium falciparum [5]): inactive

CNC(=O)c1ccc(CN(C2CC2)S(=O)(=O)c2c(C)cc(C)cc2C)cc1
EC50 (Plasmodium falciparum [6]): 0.11 µM
CC50 (HepG2): > 40 µM
EC50 (Plasmodium falciparum [7]): 1.73 µM
EC50 (Plasmodium falciparum [8]): 2.1 µM
EC50 (Plasmodium falciparum [9]): 0.283 µM
EC50 (Plasmodium falciparum [10]): 0.07 µM
EC50 (Plasmodium falciparum [1]): 0.065 µM
EC50 (Plasmodium falciparum [2]): > 10 µM
EC50 (Plasmodium falciparum [3]): > 10 µM
EC50 (Plasmodium falciparum [11]): 0.5 µM
Activity (Plasmodium falciparum [12]): Active
Activity (Plasmodium falciparum [4]): Active
Activity (Plasmodium falciparum [5]): inactive
Activity (Plasmodium falciparum [13]): Active
EC50 (Plasmodium falciparum [14]): 1.3 µM
Activity (Plasmodium falciparum [15]): Active
Activity (Plasmodium falciparum [16]): Active
Activity (Plasmodium falciparum [17]): Active; Compound Showed Moderate To Slow Rate Of Kill Than Pyrimethamine And Slightly Quicker Than Atq
EC50 (Plasmodium berghei [18]): 0.07 µM
EC50 (Plasmodium berghei [19]): > 50 µM
Activity (Plasmodium falciparum [20]): >2 10^7No_unit
EC50 (Plasmodium falciparum [21]): 0.42 µM
EC50 (Plasmodium falciparum [22]): 1.1 µM
EC50 (Plasmodium falciparum [23]): > 25 µM

Cc1cccc(CN(Cc2ccc(C(=O)NC3CC3)cc2)C2CC2)c1C
EC50 (Plasmodium falciparum [6]): 0.15 µM
CC50 (HepG2): > 40 µM

O=C1C(O)=C([C@H]2CC[C@H](c3ccc(Cl)cc3)CC2)C(=O)c2ccccc21 [ATOVAQUONE]
EC50 (Plasmodium falciparum [1]): 5.4 µM
EC50 (Plasmodium falciparum [2]): > 10 µM
EC50 (Plasmodium falciparum [3]): > 10 µM
Activity (Plasmodium falciparum [4]): Active
Activity (Plasmodium falciparum [5]): inactive
Activity (Plasmodium falciparum [13]): Active
EC50 (Plasmodium falciparum [14]): 11.7 µM
Activity (Plasmodium falciparum [15]): Active
Activity (Plasmodium falciparum [16]): Active
EC50 (Plasmodium falciparum [21]): 0.013 µM

CN(C(=O)c1ccc(CN(Cc2ccccc2)C2CC2)cc1)C1CC1
EC50 (Plasmodium falciparum [6]): > 10 µM

O=C(NC1CCCC1)c1ccc(CN(Cc2ccc(Cl)cc2Cl)C2CC2)cc1
EC50 (Plasmodium falciparum [6]): 1.8 µM

O=C(Nc1ccccc1)c1ccc(CN(Cc2ccc(Cl)cc2Cl)C2CC2)cc1
EC50 (Plasmodium falciparum [6]): 1.2 µM

CCCN(Cc1ccc(C(=O)NC2CC2)cc1)Cc1c(C)cc(C)cc1C
EC50 (Plasmodium falciparum [23]): > 25 µM

O=C(NC1CC1)c1ccc(CN(Cc2ccccc2)Cc2ccccc2)cc1
EC50 (Plasmodium falciparum [6]): 0.59 µM

O=C(NC1CC1)c1ccc(CN(Cc2ccc(Cl)cc2Cl)C2CC2)cc1
EC50 (Plasmodium falciparum [24]): 0.62 µM
EC50 (Plasmodium falciparum [10]): 0.118 µM
Activity (Plasmodium falciparum [12]): Active
Activity (Plasmodium falciparum [4]): Active
Activity (Plasmodium falciparum [5]): inactive
Activity (Plasmodium falciparum [13]): Active
EC50 (Plasmodium falciparum [14]): 2.5 µM
Activity (Plasmodium falciparum [15]): Active
Activity (Plasmodium falciparum [16]): Active
Activity (Plasmodium falciparum [17]): Active; Compound Showed Moderate To Slow Rate Of Kill Than Pyrimethamine And Slightly Quicker Than Atq
Activity (Plasmodium falciparum [20]): 1.9 10^7No_unit
EC50 (Plasmodium falciparum [23]): > 25 µM

CC(C)CN(Cc1ccc(C(=O)NC2CC2)cc1)C1CC1
EC50 (Plasmodium falciparum [6]): 0.4 µM
